Source: article PMC6249066 (Journal of medicinal chemistry, 2018)

Assays:
[1] = tested on: peripheral blood derived mononuclear cells (PBMCs); assay: Cell viability in PBMCs from healthy individuals; assay type: cell-based; conditions: PBMCs from healthy individuals
[2] = tested on: patients with relapsed or refractory multiple myeloma; conditions: cited from earlier work
human HDAC1 = human HDAC1 (Homo sapiens, UniProt Q13547); assay: HDAC IC50 profiling, fluorescence-based assay; assay type: biochemical; conditions: result in words
human HDAC2 = human HDAC2 (Homo sapiens, UniProt Q92769); assay: HDAC IC50 profiling, fluorescence-based assay; assay type: biochemical; conditions: result in words
human HDAC3 = human HDAC3 (Homo sapiens, UniProt O15379); assay: HDAC IC50 profiling, fluorescence-based assay; assay type: biochemical; conditions: result in words
[3] = tested on: primary BCP-ALL cells derived from four therapy-refractory patients; assay type: cell-based; conditions: Homo sapiens, read-out: IC50 values, range over four patients
[4] = Cell viability in PBMCs from healthy individuals; assay type: cell-based; conditions: human
[5] = tested on: trypsin-like proteasome activity; assay: Cell-based Proteasome-Glo trypsin-like assay
Summary of the method: (§1)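 Cell-based Proteasome-Glo kits: a luminogenic peptide substrate is cleaved by the proteasome to aminoluciferin, which Ultra-Glo luciferase consumes to give luminescence proportional to the corresponding protease activity. Luminescence read on a plate reader.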

[6] = tested on: caspase-like proteasome activity; assay: Cell-based Proteasome-Glo caspase-like assay
Summary of the method: as §1

[7] = tested on: acetyl-α-tubulin, acetyl-Histone H3, PARP in HL-60, SEM and SUP-B15r cells; assay: Western blotting of cell lysates; assay type: cell-based; conditions: 24 h
Summary of the method: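 HL-60 and SEM cells (RPMI1640, 10% FCS, 37°C, 5% CO2) and TKI-resistant SUP-B15r cells (McCoy's 5A, 20% FCS) exposed to test compound or reference HDAC/proteasome inhibitors for 24 h. Lysates immunoblotted for acetyl-α-tubulin, acetyl-histone H3, PARP and GAPDH.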

SEM cells [8] = assay: Proliferation assay; assay type: cell-based; conditions: at IC50 or 2x IC50 concentrations
Summary of the method: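 SEM cells (RPMI1640, 10% FCS, 37°C, 5% CO2) treated with test compound. Viable cells counted every 24 h by trypan blue exclusion on an automated cell counter.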

SEM cells [9] = assay: CFU assay; assay type: cell-based; conditions: 48 h exposure, colonies counted after 14 days
Summary of the method: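 SEM cells pretreated with test compound or control in liquid medium, then seeded in semisolid methylcellulose-based medium that also contains the compound or control. Colonies counted after 14 days.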

[10] = tested on: aggresome accumulation in SEM cells; assay: Aggresome detection assay; assay type: cell-based; conditions: 18 h, at inhibitory concentration
Summary of the method: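 SEM cells (RPMI1640, 10% FCS, 37°C, 5% CO2) exposed to test compound 18 h, then stained for aggresomes and DNA with a Proteostat aggresome detection kit. Imaged by fluorescence microscopy (63X objective), or analysed by FACS, where the aggresome propensity factor is derived from relative mean fluorescence intensity.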

SEM cells [11] = assay: Cell cycle analysis; assay type: cell-based; conditions: 48 h, dose dependent
Summary of the method: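 SEM cells (RPMI1640, 10% FCS, 37°C, 5% CO2) exposed to test compound for 48 h, then permeabilised. DNA stained with propidium iodide and cell cycle distribution read by FACS.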

Sequence of human HDAC1 (Q13547 whole entry): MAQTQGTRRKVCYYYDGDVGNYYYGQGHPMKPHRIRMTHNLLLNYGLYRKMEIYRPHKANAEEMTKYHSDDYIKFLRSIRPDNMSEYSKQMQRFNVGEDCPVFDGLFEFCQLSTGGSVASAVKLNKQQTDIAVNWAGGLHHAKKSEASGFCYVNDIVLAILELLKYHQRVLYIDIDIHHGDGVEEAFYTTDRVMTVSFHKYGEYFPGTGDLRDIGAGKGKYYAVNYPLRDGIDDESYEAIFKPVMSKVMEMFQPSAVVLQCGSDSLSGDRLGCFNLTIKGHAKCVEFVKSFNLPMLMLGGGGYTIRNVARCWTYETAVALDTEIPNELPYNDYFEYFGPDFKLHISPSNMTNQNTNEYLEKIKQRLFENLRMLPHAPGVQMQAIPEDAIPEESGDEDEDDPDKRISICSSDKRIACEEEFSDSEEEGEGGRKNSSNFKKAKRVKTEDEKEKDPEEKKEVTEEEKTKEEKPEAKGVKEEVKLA
Sequence of human HDAC3 (O15379 whole entry): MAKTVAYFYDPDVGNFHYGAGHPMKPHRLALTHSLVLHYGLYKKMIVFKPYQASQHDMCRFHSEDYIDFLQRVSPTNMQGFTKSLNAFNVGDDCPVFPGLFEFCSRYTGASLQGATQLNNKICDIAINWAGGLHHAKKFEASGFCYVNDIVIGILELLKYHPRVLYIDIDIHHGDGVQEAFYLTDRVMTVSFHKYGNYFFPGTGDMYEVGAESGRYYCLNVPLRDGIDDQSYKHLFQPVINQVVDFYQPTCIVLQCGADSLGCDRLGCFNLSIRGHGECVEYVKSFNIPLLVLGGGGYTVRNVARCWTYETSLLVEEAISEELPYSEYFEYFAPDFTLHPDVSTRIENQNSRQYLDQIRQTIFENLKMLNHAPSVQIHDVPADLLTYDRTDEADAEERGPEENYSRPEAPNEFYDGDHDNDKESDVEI
Sequence of human HDAC3 (Q9Y618 395-489 partner limits assumed): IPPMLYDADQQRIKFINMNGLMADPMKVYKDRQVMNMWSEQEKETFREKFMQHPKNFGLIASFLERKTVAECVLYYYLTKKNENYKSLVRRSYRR
Sequence of human HDAC2 (Q92769 whole entry): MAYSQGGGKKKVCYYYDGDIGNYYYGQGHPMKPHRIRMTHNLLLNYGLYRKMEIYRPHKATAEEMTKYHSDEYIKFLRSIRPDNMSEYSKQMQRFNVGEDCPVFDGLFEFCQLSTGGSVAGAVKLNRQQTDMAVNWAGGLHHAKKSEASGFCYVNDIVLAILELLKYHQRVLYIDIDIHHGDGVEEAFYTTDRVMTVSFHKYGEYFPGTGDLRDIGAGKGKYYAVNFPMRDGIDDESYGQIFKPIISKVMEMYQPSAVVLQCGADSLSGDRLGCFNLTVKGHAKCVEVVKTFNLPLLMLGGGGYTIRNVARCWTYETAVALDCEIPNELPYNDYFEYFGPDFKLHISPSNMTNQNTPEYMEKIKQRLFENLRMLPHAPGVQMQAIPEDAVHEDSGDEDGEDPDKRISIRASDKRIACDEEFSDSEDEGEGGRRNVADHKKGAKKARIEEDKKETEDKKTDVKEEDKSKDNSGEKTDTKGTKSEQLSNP

SMILES	IC50 against PBMCs, concentration range in words [1]	response rate ([2]; ricolinostat in combination with bortezomib and dexamethasone)	toxicity and clinical responses as single agent ([2]; single agent)	activity against HDAC1 (human HDAC1)	activity against HDAC2 (human HDAC2)	activity against HDAC3 (human HDAC3)	IC50 [3]	IC50 at 72 h [4]	inhibition of trypsin-like proteasome activity [5]	inhibition of caspase-like proteasome activity [6]	expression of cleaved PARP (marker of apoptosis) [7]	expression of acetyl-α tubulin and acetyl-histone H3 ([7]; compared to bortezomib)	proliferation of SEM cells (SEM cells [8])	colony forming capacity (SEM cells [9])	aggresome accumulation [10]	cell cycle effect (SEM cells [11])
CC(C)C[C@H](NC(=O)[C@H](Cc1ccccc1)NC(=O)c1cnccn1)B(O)O [bortezomib]	submicromolar	–	–	–	–	–	–	–	–	–	–	–	–	–	–	–
O=C(CCCCCCNC(=O)c1cnc(N(c2ccccc2)c2ccccc2)nc1)NO [Ricolinostat]	single-digit micromolar	37%	neither significant toxicity nor clinical responses	–	–	–	–	–	–	–	–	–	–	–	–	–
C[C@H](NC(=O)[C@H](CC(=O)NCC(C)(C)C)NC(=O)c1ccc(C(=O)NO)cc1)C(=O)NCc1ccccc1 [RTS-V5, N^1-((S)-1-(((S)-1-(Benzylamino)-1-oxopropan-2-yl)amino)-4-(neopentylamino)-1,4-dioxobutan-2-yl)-N^4-hydroxyterephthalamide]	–	–	–	low activity	low activity	low activity	1.51 to 5.23 µM	> 25 µM	unable to inhibit	unable to inhibit	upregulated	enhanced the expression	significantly inhibited	significantly reduced	significantly blocked	arrested in S phase
